Assay results from ChEMBL document CHEMBL1145619, “Conformation-activity relationship on novel 4-pyridylmethylthio derivatives with antiangiogenic activity” (Bioorg Med Chem Lett, 2008).

Columns and labels:
[1] = biological target: T1, Vascular endothelial growth factor receptor 2 (Homo sapiens, UniProt P35968); experiment: Inhibition of KDR by ELISA
In short: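 KDR kinase activity measured with a commercial kinase assay development kit by ELISA. The read-out is the phosphorylation level of a biotinylated peptide containing Tyr in its sequence.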

[2] = biological target: T1, Vascular endothelial growth factor receptor 2; experiment: Inhibition of KDR at 10 uM by ELISA
In short: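 KDR kinase activity measured with a commercial kinase assay development kit by ELISA. The read-out is the phosphorylation level of a biotinylated peptide containing Tyr in its sequence. The table gives IC50 values, and gives percent inhibition at 10 µM where the IC50 exceeded the range.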

HUVEC = experiment: Antiproliferative activity against VEGF-induced HUVEC cells; assay type: functional, cell-based; settings: Homo sapiens

T1 sequence (P35968 whole entry): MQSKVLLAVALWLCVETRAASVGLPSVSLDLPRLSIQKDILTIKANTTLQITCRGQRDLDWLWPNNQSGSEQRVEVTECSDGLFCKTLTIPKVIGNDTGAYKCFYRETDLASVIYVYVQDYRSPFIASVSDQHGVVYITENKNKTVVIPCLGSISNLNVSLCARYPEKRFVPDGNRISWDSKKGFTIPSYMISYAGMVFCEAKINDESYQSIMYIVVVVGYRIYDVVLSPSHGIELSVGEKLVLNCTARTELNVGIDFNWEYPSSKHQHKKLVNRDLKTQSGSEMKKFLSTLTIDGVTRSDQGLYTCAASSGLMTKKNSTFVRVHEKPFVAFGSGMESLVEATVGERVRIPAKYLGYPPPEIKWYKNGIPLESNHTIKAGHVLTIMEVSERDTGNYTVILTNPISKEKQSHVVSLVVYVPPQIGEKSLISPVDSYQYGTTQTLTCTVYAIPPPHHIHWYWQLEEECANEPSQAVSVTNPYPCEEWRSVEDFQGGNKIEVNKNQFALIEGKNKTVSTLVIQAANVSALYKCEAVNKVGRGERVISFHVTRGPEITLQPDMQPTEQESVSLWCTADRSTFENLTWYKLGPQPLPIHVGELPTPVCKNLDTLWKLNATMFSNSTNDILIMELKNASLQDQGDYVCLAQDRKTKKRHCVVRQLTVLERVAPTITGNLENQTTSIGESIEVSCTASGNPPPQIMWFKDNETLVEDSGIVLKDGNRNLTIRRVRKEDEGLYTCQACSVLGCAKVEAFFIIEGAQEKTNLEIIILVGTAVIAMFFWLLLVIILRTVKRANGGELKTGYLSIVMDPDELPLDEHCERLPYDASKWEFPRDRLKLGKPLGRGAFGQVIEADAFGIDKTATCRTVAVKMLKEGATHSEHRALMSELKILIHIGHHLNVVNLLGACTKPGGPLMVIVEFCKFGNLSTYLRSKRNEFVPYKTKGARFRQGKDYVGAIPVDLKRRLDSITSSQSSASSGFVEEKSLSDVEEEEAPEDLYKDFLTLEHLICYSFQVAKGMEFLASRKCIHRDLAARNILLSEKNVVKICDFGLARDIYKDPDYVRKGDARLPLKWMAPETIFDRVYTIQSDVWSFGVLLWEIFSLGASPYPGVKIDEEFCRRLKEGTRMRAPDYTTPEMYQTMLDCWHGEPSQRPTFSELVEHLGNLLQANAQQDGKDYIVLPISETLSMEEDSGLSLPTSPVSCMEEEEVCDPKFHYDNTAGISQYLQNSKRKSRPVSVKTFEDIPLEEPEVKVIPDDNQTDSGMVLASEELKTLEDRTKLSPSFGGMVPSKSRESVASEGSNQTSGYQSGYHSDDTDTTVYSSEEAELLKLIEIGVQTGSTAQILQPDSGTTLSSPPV

O=C(Nc1ccc(Cl)cc1)c1ccccc1OCc1ccncc1
IC50 [1]: > 1000 nM | inhibition [2]: 54% | IC50 (HUVEC): > 2000 nM

Clc1ccc(Nc2nnc(Cc3ccncc3)c3ccccc23)cc1
IC50 (HUVEC): 6 nM

O=C(Nc1ccc(Cl)cc1)c1ccccc1SCc1ccncc1
IC50 [1]: 46 nM

S=C(Nc1ccc(Cl)cc1)c1ccccc1OCc1ccncc1
IC50 [1]: > 1000 nM | inhibition [2]: 0%

O=C(Nc1ccc(Cl)cc1)c1cccnc1SCc1ccncc1
IC50 [1]: 26 nM
